For test [1], the target named is Glutamate receptor 1 (Rattus norvegicus, UniProt P19490). In words: Antagonist activity at rat recombinant GLuR1 expressed in Xenopus oocytes assessed as inhibition of glutamate-induced current by two-electrode voltage-clamp electrophysiology. It counts as functional, cell-based, Oocyte. In short, it runs like this: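 Two-electrode voltage clamp at −40 mV on Xenopus oocytes expressing rat GluR1, perfused with 90 NaCl, 1.0 KCl, 0.5 BaCl2, 0.005 EDTA, 10 HEPES (mM), pH 7.4, 23°C; activated by 100 μM glutamate. From 20 mM DMSO stocks, 5-7 concentrations, ≥4 oocytes each. Hill fit to mean composite curves normalized to control, minimum usually fixed at 0. Response >75% at 100 μM reported as >300 μM.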
For orientation: Two-electrode voltage clamp is typically applied to oocytes expressing channels or transporters.

The target in test [2] is Glutamate NMDA receptor; Grin1/Grin2c (Rattus norvegicus, UniProt P35439+Q00961). Kind of test: Antagonist activity at rat recombinant NR1-NR2C receptor expressed in Xenopus oocytes at holding potential of -40mV by two-electrode voltage-clamp electrophysiology. In kind it is functional, cell-based, Oocyte. Summed up: (§1)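 Oocytes expressing rat NR1-1a with NR2A, NR2B, NR2C or NR2D, clamped at −40 mV in Ba2+/HEPES recording solution pH 7.4, 23°C. Current evoked by 100 μM glutamate plus 30 μM glycine. Final DMSO 0.05-0.5%, 5-7 inhibitor concentrations, ≥4 oocytes each. IC50 from Hill fit of normalized mean composite data. […] Some NR2A oocytes given BAPTA-AM or K-BAPTA.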

For test [3], the target named is Glutamate NMDA receptor; Grin1/Grin2b (Rattus norvegicus, UniProt P35439+Q00960). Kind of test: Antagonist activity at rat recombinant NR1-NR2B receptor expressed in Xenopus oocytes at holding potential of -40mV by two-electrode voltage-clamp electrophysiology. In kind it is functional, cell-based, Oocyte. The note with it: read-out: IC50. Summed up:
as §1

Test [4] has as its target Glutamate NMDA receptor; Grin1/Grin2a (Rattus norvegicus, UniProt P35439+Q00959). In words: Antagonist activity at rat recombinant NR1-NR2A receptor expressed in Xenopus oocytes at holding potential of -40mV by two-electrode voltage-clamp electrophysiology. The note with it: read-out: IC50. In kind it is functional, cell-based, Oocyte. In short, it runs like this: as §1

For test [5], the species on record is Rattus norvegicus. In words: Selectivity ratio of IC50 for rat recombinant GLuR1 to IC50 for rat recombinant NR1-NR2D receptor. Summed up: (§2)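 Ratio of fitted IC50 values, either NR2A/NR2D or GluR1/NR2D, from two-electrode voltage-clamp Hill fits in oocytes. Where noted, calculated from IC50 values rounded to the nearest μM.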
Test [6] deals with Ionotropic glutamate receptor NMDA 1/2D (Rattus norvegicus, UniProt P35439+Q62645). In words: Antagonist activity at rat recombinant NR1-NR2D receptor expressed in Xenopus oocytes at holding potential of -40mV by two-electrode voltage-clamp electrophysiology. In kind it is functional, cell-based, Oocyte. Summed up: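 Oocytes expressing rat NR1-1a with NR2A, NR2B, NR2C or NR2D, clamped at −40 mV in Ba2+/HEPES recording solution pH 7.4, 23°C. Current evoked by 100 μM glutamate plus 30 μM glycine. Final DMSO 0.05-0.5%, 5-7 inhibitor concentrations, ≥4 oocytes each. IC50 from Hill fit of normalized mean composite data. Some NR2A oocytes given BAPTA-AM or K-BAPTA.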

The species entered for test [7] is Rattus norvegicus. Kind of test: Selectivity ratio of IC50 for rat recombinant NR1-NR2A receptor to IC50 for rat recombinant NR1-NR2D receptor. In short, it runs like this:
as §2

Structures are written as SMILES.

Chain of Glutamate NMDA receptor; Grin1/Grin2b (Q00960 whole entry, other chains not shown): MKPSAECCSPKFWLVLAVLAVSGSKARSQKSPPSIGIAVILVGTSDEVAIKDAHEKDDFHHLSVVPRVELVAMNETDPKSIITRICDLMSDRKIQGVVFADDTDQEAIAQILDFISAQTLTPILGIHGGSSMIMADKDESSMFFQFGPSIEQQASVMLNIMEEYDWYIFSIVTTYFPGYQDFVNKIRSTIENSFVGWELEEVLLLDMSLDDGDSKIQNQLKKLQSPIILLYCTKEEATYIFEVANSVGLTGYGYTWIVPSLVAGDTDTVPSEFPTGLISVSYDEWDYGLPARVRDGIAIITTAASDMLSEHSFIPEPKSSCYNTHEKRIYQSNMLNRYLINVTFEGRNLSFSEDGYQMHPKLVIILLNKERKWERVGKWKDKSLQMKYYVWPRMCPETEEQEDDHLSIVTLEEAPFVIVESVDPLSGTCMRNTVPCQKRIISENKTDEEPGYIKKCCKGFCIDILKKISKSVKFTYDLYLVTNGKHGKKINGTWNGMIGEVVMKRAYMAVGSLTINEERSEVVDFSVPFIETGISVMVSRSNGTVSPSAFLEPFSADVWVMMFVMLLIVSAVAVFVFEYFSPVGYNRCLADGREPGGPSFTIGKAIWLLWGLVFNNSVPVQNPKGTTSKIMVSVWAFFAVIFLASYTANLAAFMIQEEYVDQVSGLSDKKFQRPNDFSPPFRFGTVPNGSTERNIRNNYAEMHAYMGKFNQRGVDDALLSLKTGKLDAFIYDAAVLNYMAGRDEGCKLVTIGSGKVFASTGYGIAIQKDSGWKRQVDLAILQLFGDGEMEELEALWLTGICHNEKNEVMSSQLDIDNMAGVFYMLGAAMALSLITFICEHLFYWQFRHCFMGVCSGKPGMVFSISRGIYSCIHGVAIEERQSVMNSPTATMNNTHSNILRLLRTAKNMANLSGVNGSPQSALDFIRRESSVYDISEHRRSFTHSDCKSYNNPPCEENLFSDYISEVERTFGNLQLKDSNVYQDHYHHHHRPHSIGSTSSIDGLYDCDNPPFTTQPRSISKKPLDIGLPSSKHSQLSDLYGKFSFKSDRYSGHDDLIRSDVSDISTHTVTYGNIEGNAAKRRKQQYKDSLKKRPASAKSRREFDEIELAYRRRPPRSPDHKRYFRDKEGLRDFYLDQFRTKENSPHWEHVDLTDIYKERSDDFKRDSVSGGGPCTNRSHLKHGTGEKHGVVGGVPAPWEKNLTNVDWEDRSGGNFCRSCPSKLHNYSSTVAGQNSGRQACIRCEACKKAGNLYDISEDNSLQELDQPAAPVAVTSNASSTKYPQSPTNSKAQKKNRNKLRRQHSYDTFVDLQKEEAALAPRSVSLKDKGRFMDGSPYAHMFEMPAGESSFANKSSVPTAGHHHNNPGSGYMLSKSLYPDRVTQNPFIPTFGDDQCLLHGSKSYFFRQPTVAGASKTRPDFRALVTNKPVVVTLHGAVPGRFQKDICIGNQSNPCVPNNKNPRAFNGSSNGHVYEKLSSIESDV
Chain of Glutamate receptor 1 (P19490 whole entry, the tested form may be a part): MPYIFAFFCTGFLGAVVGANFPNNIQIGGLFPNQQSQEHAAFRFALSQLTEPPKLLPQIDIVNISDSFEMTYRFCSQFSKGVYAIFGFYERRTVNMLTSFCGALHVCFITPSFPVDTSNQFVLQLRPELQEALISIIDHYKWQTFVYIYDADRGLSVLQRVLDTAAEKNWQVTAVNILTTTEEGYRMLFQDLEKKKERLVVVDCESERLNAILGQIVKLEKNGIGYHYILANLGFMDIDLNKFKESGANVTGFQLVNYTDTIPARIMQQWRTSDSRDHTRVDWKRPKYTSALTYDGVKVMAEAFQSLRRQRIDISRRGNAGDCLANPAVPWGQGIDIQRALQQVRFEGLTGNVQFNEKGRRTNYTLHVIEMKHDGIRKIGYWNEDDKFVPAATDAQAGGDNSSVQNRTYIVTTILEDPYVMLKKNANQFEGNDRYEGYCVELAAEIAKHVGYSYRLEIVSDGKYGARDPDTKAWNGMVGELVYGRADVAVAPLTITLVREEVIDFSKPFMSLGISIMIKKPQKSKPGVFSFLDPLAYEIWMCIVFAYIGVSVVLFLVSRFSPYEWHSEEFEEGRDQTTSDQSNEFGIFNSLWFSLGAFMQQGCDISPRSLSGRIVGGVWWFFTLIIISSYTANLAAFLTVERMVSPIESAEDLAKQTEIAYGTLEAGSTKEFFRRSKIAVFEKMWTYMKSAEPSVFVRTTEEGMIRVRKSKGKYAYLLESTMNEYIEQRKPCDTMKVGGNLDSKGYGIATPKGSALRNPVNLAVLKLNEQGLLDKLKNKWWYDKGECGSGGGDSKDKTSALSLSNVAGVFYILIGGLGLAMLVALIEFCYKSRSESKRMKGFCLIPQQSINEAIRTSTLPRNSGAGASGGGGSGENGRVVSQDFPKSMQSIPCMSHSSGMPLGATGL
Chain of Ionotropic glutamate receptor NMDA 1/2D (Q62645 whole entry, other chains not shown): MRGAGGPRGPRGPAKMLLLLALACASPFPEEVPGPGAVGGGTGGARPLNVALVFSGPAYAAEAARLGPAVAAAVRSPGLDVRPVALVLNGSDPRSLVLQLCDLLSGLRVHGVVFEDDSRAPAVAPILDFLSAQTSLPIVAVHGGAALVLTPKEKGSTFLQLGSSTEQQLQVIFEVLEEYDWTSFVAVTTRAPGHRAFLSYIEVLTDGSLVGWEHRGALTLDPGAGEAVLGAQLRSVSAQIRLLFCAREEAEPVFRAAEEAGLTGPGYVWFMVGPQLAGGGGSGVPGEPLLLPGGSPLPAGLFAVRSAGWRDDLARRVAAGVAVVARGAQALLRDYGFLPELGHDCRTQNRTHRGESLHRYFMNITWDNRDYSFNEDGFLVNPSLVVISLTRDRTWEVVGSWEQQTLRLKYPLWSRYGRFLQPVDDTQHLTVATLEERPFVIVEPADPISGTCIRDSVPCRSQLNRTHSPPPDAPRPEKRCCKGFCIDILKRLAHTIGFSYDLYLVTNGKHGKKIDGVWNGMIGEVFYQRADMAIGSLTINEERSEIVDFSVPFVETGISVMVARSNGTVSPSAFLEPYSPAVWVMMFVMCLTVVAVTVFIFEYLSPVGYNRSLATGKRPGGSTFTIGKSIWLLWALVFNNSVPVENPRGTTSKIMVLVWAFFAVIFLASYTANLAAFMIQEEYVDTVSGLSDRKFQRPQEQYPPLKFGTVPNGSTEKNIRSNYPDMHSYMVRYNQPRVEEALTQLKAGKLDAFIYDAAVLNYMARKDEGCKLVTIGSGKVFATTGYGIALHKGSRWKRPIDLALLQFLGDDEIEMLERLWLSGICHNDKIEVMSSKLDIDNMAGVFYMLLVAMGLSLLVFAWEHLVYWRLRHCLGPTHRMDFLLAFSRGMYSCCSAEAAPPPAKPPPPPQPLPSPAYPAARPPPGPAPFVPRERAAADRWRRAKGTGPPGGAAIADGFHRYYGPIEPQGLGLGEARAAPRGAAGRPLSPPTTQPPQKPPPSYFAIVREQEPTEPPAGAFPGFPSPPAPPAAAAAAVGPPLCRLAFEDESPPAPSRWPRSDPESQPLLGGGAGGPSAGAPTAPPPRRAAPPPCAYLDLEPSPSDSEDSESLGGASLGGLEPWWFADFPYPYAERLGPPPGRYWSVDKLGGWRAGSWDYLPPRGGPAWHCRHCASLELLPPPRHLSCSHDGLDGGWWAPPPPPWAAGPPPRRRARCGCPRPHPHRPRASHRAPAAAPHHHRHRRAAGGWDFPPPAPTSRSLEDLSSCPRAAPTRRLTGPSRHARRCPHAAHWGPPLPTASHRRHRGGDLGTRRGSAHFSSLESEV
Chain of Glutamate NMDA receptor; Grin1/Grin2c (Q00961 whole entry, other chains not shown): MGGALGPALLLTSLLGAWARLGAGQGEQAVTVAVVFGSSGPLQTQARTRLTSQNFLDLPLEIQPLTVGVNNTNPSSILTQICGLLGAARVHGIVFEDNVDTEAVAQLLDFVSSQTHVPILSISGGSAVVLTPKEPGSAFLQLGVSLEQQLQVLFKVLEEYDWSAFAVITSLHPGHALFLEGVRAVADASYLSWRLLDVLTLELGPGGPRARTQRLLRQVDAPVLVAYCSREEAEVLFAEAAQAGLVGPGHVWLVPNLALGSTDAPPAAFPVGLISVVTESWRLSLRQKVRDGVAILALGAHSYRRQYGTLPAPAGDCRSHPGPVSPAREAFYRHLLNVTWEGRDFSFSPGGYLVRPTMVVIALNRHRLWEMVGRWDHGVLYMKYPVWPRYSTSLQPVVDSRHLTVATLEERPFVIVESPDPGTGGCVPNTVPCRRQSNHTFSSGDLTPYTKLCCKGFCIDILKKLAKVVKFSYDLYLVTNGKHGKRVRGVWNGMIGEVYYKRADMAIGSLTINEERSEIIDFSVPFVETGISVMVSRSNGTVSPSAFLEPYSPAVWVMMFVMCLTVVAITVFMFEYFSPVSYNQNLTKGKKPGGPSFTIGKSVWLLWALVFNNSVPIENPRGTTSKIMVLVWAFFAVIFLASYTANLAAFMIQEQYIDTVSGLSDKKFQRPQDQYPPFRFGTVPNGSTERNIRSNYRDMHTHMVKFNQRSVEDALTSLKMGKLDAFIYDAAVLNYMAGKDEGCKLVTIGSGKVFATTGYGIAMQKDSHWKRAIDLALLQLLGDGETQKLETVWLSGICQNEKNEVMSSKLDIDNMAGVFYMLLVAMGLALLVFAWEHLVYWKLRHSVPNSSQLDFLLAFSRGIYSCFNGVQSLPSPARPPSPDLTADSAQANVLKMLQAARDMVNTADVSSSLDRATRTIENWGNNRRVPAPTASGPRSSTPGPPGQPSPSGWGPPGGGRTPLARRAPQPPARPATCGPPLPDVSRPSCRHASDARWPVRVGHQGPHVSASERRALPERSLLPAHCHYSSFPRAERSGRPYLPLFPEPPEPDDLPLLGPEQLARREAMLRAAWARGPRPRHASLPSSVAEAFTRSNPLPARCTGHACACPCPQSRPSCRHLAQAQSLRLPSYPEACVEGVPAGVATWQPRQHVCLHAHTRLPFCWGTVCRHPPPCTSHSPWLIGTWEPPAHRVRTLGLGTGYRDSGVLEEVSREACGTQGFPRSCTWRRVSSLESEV

For `O=C(O)c1ccc(-n2c(/C=C/c3ccccc3)nc3ccc(I)cc3c2=O)cc1`, the IC50 (commonly the concentration at which inhibition is half-maximal) is 23 µM in test [1]; 13 µM in test [2]; 66 µM in test [3]; 53 µM in test [4]; 4 µM in test [6]. Further, the Ratio IC50 in test [5] was found to be 6; in test [7], 13.

As for `O=C(O)c1ccc(-n2c(/C=C/c3cccc([N+](=O)[O-])c3)nc3ccc(/C=C/c4ccccc4)cc3c2=O)cc1`, the IC50 in test [1] is 131 µM; in test [2], 4 µM; in test [3], 30 µM; in test [4], 19 µM; in test [6], 4 µM. Moreover, the Ratio IC50 worked out at 33 in test [5] and 5 in test [7].

Take `O=C(O)c1cccc(-n2c(/C=C/c3cccnc3)nc3ccc(I)cc3c2=O)c1`: the IC50 in test [1] was 64 µM; in test [2], 7 µM; in test [3], 49 µM; in test [4] it was 45 µM; in test [6], 4 µM. Also, the Ratio IC50 in test [5] came to 16; in test [7], 11.

With `O=C(O)c1ccc(-n2c(/C=C/c3cccc([N+](=O)[O-])c3)nc3c(Cl)cc(Cl)cc3c2=O)cc1`, the IC50 in test [1] is > 300 µM; in test [2] it was 16 µM; in test [3] it was 109 µM; in test [4] it was 224 µM; in test [6] it was 10 µM. Also, the Ratio IC50 came to 30 in test [5] and 22 in test [7].

As to `Cc1ccc2nc(/C=C/c3cccc([N+](=O)[O-])c3)n(-c3ccc(C(=O)O)cc3)c(=O)c2c1`, the IC50 in test [1] is 27 µM; in test [2], 5 µM; in test [3], 15 µM; in test [4], 12 µM; in test [6] it was 2 µM. Moreover, the values for the Ratio IC50 in test [5] and in test [7] were 14 and 6, respectively.

Consider `O=C(O)c1ccc(-n2c(/C=C/c3cccc([N+](=O)[O-])c3)nc3ccc(F)cc3c2=O)cc1`, for which the IC50 was found to be 7 µM in test [1], 33 µM in test [3], 36 µM in test [4] and 7 µM in test [6]. Also, the Ratio IC50 in test [5] came to 1; in test [7] it was 5.

As to `O=C(O)c1ccc(-n2c(/C=C/c3ccc(OC(F)F)cc3)nc3ccccc3c2=O)cc1`, the IC50 in test [1] worked out at 208 µM; in test [2], 33 µM; in test [3] it was 89 µM; in test [4], 73 µM; in test [6], 22 µM. Moreover, the figures for the Ratio IC50 in test [5] and in test [7] were 9 and 3, respectively.

Take `O=C(O)c1ccc(-n2c(/C=C/c3ccc(N4CCOCC4)cc3)nc3ccccc3c2=O)cc1`: the IC50 was > 300 µM in test [1]; 284 µM in test [2]; 122 µM in test [3]; > 300 µM in test [4]; 171 µM in test [6]. The Ratio IC50 in test [5] and in test [7] was 1 throughout.

As to `O=C(O)c1ccc(-n2c(/C=C/c3cccc([N+](=O)[O-])c3)nc3ccc(Br)cc3c2=O)cc1`, the IC50 in test [1] turned out to be 8 µM; in test [2] it was 2 µM; in test [3], 13 µM; in test [4] it was 17 µM; in test [6], 1 µM. For the same compound, the Ratio IC50 in test [5] is 8; in test [7] it was 17.

As to `O=C(O)c1ccc(-n2c(/C=C/c3cccc([N+](=O)[O-])c3)nc3cc4ccccc4cc3c2=O)cc1`, the IC50 in test [1] turned out to be 4 µM; in test [2], 2 µM; in test [3] it was 5 µM; in test [4], 11 µM; in test [6] it was 2 µM. Moreover, the Ratio IC50 in test [5] came to 2; in test [7], 6.

As to `O=C(O)c1ccc(-n2c(/C=C/c3cccc4ccccc34)nc3ccccc3c2=O)cc1`, the IC50 in test [1] is 82 µM; in test [2] it was 22 µM; in test [3] it was 68 µM; in test [4] it was 25 µM; in test [6] it was 6 µM. Moreover, the Ratio IC50 is 14 in test [5] and 4 in test [7].

For the compound `COc1cccc(-n2c(/C=C/c3cccnc3)nc3ccc(I)cc3c2=O)c1`, the IC50 in test [1], in test [2], in test [3] and in test [4] was > 300 µM in each case. Besides, the Ratio IC50 in test [5] and in test [7] was 1 throughout.

Take `COc1cccc(/C=C/c2nc3ccc(OC)cc3c(=O)n2-c2ccc(C(=O)O)cc2)c1`: the IC50 in test [1] was 220 µM; in test [2], 18 µM; in test [3], 109 µM; in test [4], 73 µM; in test [6] it was 9 µM. The Ratio IC50 amounted to 24 in test [5] and 8 in test [7].

Regarding `COc1ccccc1/C=C/c1nc2ccccc2c(=O)n1-c1ccc(C(=O)O)cc1`, the IC50 in test [1] was determined as 38 µM; in test [3], 51 µM; in test [4], 88 µM; in test [6], 16 µM. Also, the Ratio IC50 was determined as 2 in test [5] and 6 in test [7].

With `COc1ccc(/C=C/c2nc3ccccc3c(=O)n2-c2ccc(C(=O)O)cc2)cc1`, the 50% inhibitory concentration (IC50) in test [1] was 250 µM; in test [3], 98 µM; in test [4], 100 µM; in test [6] it was 31 µM. Further, the values for the Ratio IC50 in test [5] and in test [7] were 8 and 3, respectively.

Consider `O=C(O)c1ccc(-n2c(/C=C/c3ccc(O)cc3)nc3ccccc3c2=O)cc1`, for which the IC50 in test [1] amounted to 110 µM; in test [3], 35 µM; in test [4], 38 µM; in test [6], 36 µM. The Ratio IC50 in test [5] is 3; in test [7] it was 1.

Regarding `O=C(O)c1ccc(-n2c(/C=C/c3ccc(C(F)(F)F)cc3)nc3ccccc3c2=O)cc1`, the IC50 worked out at 233 µM in test [1], 55 µM in test [3], 61 µM in test [4] and 15 µM in test [6]. Also, the Ratio IC50 came out at 16 in test [5] and 4 in test [7].

With `O=C(O)c1ccc(-n2c(/C=C/c3cccc([N+](=O)[O-])c3)nc3cc4c(cc3c2=O)OCCO4)cc1`, the IC50 in test [1] is > 300 µM; in test [2], 281 µM; in test [3], > 300 µM; in test [6], 213 µM. For the same compound, the Ratio IC50 in test [5] and in test [7] was 1 in each case.

Take `O=C(O)c1ccc(-n2c(/C=C/c3ccccc3)nc3ccccc3c2=O)cc1`: the IC50 in test [1] was 25 µM; in test [3] it was 85 µM; in test [4], 84 µM; in test [6], 33 µM. For the same compound, the Ratio IC50 in test [5] turned out to be 1; in test [7] it was 3.

As to `Cc1ccccc1/C=C/c1nc2ccccc2c(=O)n1-c1ccc(C(=O)O)cc1`, the IC50 in test [1] worked out at 62 µM; in test [3] it was 93 µM; in test [4], 86 µM; in test [6] it was 81 µM. For the same compound, the Ratio IC50 in test [5] and in test [7] was 1 each time.

Turning to `O=C(O)c1ccc(-n2c(/C=C/c3ccccc3O)nc3ccccc3c2=O)cc1`, the IC50 in test [1] worked out at 36 µM; in test [3] it was 18 µM; in test [4], 20 µM; in test [6] it was 18 µM. Moreover, the results for the Ratio IC50 in test [5] and in test [7] were 2 and 1, respectively.

`COc1cccc(/C=C/c2nc3ccccc3c(=O)n2-c2ccc(C(=O)O)cc2)c1`: the IC50 in test [1] stood at 27 µM; in test [3], 36 µM; in test [4], 24 µM; in test [6], 9 µM. Besides, the Ratio IC50 in test [5] and in test [7] was 3 each time.

With `O=C(O)c1ccc(-n2c(/C=C/c3cccc(C(F)(F)F)c3)nc3ccccc3c2=O)cc1`, the IC50 stood at 22 µM in test [1], 26 µM in test [3], 13 µM in test [4] and 12 µM in test [6]. In addition, the Ratio IC50 in test [5] was 2; in test [7], 1.

`O=C(O)c1ccc(-n2c(/C=C/c3cccc(O)c3)nc3ccccc3c2=O)cc1`: the IC50 amounted to 24 µM in test [1], 30 µM in test [3], 52 µM in test [4] and 17 µM in test [6]. Further, the Ratio IC50 worked out at 1 in test [5] and 3 in test [7].

The record behind these values is ChEMBL document CHEMBL1212913, “Quinazolin-4-one derivatives: A novel class of noncompetitive NR2C/D subunit-selective N-methyl-D-aspartate receptor antagonists” (J Med Chem, 2010).
